Measured values reported in ChEMBL document CHEMBL3745688, “Discovery of novel hybrids of diaryl-1,2,4-triazoles and caffeic acid as dual inhibitors of cyclooxygenase-2 and 5-lipoxygenase for cancer therapy” (Eur J Med Chem, 2016).

Assays:
[1] = Antiproliferative activity against mouse B16F10 cells after 72 hrs by MTT assay; assay type: functional, cell-based; details: B16-F10, 72 h
In short: (§1)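 Cells seeded at 5×10^4/well, grown 24 h at 37 °C in 5% CO₂, then exposed to compounds dissolved in DMSO at a range of concentrations for 72 h. MTT (5 mg/mL in PBS) added for 4 h, then OD read at 570 nm. IC50 taken from dose-response curves, mean ± S.D. of three independent experiments.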

[2] = molecular target: T1, Prostaglandin G/H synthase 2 (Rattus norvegicus, UniProt P35355); assay: Inhibition of COX2 in rat abdominal macrophages assessed as PGE2 production pretreated for 30 mins followed by addition of 10 uM arachidonic acid as substrate for 20 mins by EIA
T1 sequence (P35355 whole entry): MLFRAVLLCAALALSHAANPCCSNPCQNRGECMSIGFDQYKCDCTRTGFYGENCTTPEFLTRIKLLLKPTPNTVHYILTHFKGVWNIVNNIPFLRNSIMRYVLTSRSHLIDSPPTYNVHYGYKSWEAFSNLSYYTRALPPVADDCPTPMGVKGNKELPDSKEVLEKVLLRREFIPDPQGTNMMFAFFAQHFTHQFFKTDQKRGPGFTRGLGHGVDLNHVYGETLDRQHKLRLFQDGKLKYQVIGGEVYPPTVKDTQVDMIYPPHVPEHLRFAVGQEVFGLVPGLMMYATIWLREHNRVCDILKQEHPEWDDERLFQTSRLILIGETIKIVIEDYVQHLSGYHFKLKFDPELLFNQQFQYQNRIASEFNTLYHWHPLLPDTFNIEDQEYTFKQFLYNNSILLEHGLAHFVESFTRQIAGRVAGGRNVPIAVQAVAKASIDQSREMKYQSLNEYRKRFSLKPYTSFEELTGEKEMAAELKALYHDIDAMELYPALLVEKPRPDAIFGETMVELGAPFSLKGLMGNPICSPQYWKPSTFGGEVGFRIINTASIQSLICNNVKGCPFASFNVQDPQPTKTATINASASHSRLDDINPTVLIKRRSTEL

A549 = assay: Antiproliferative activity against human A549 cells after 72 hrs by MTT assay; assay type: functional, cell-based; details: A549, 72 h; in short: as §1
[3] = Antiproliferative activity against human PC3 cells after 72 hrs by MTT assay; assay type: functional, cell-based; details: PC-3, 72 h; in short: as §1
[4] = Selectivity index, ratio of IC50 for rat COX2 to IC50 for calf COX1
In short: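 Ratio of COX-2 IC50 to COX-1 IC50. COX-2 was measured in rat peritoneal macrophages: 1.0×10^6/well in RPMI 1640 with 5% FCS, grown 24 h, COX-1 inactivated with 1 mM aspirin, COX-2 induced with LPS 1 µg/mL for 6 h, compound added for 30 min, then arachidonic acid 10 µM for 20 min, PGE2 read by EIA. COX-1 was measured in calf aortic endothelial cells by 6-keto-PGF1α radioimmunoassay.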

[5] = Antiproliferative activity against human Caco2 cells after 72 hrs by MTT assay; assay type: functional, cell-based; details: Caco-2, 72 h; in short: as §1
[6] = molecular target: T2, Prostaglandin G/H synthase 1 (Bos taurus, UniProt O62664); assay: Inhibition of COX1 in calf endotheliocyte assessed as 6keto-PGF1alpha production pretreated for 20 mins followed by addition of 10 uM arachidonic acid as substrate for 20 mins by radioimmuno assay
T2 sequence (O62664 whole entry): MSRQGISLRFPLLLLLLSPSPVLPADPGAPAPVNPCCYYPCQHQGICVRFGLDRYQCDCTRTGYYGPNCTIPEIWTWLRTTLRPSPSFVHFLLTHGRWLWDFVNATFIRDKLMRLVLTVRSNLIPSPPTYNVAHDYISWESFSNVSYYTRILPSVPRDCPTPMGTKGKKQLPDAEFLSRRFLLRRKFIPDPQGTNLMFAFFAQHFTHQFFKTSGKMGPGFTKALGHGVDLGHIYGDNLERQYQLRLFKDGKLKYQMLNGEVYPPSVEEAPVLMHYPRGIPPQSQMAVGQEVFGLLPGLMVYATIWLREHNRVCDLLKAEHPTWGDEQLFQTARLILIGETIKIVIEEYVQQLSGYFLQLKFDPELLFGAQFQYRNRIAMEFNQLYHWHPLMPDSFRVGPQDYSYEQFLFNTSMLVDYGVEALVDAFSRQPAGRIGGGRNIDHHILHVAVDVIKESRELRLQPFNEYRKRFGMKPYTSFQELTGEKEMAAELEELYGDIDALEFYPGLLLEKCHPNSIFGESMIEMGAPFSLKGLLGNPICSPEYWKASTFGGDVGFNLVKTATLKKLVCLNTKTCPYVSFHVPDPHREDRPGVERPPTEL
In short: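 Endothelial cells from neonatal calf thoracic aorta plated at 1.0×10^6 in DMEM with 10% FBS and grown 24 h at 37 °C in 5% CO₂. Compound or DMSO added for 20 min, then arachidonic acid (10 μM) for another 20 min. 6-keto-PGF1α in the medium quantified by radioimmunoassay. IC50 is the mean of four determinations.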

[7] = molecular target: T3, Polyunsaturated fatty acid 5-lipoxygenase (Rattus norvegicus, UniProt P12527); assay: Inhibition of 5-LOX in Sprague-Dawley rat leukocytes assessed as A23187 stimulated LTB4 production pretreated for 30 mins followed by addition of A23187 for 30 mins by EIA; assay type: cell-based
T3 sequence (P12527 whole entry): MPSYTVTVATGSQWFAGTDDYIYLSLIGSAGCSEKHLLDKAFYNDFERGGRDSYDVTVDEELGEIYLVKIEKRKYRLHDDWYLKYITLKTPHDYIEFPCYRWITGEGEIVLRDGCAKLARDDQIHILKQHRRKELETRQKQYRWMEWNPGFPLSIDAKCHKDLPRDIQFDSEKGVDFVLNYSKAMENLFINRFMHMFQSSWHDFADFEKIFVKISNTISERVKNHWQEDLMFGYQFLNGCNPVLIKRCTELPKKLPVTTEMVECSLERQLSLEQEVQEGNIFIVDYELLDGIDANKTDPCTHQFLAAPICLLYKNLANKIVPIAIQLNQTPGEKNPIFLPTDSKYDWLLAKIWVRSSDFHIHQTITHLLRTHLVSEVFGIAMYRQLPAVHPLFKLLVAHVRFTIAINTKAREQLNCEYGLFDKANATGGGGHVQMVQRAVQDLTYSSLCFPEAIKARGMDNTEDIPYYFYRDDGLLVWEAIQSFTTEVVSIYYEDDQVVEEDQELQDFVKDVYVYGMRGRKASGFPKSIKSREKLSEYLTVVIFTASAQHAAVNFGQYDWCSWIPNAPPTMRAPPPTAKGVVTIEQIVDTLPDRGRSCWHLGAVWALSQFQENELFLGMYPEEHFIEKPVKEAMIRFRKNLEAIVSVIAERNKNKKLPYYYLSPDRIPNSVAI
In short: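 Rat peritoneal leukocytes collected from Sprague-Dawley rats primed i.p. with 0.2% glycogen (20 mL/kg). Cells in Hanks solution plated at 1.0×10^6/well and held 10 min at 37 °C. Pretreated 30 min with L-cysteine (10 mM), indomethacin (1 mg/L) and compound or DMSO. A23187 added for 30 min. LTB4 in the clarified supernatant measured by EIA; % inhibition from OD; IC50 by Bliss method.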

[8] = Antitumor activity against mouse B16F10 cells xenografted in mouse assessed as inhibition of tumor growth at 20 mg/kg, iv after 25 days; assay type: functional; details: B16-F10, iv, 600 h
Mus musculus [9] = assay: Toxicity in mouse xenografted with B16F10 cells assessed as body weight at 20 mg/kg, iv measured after 25 days (reference value: 28.1 +/- 1.7 g); assay type: organism-based, B16-F10; details: in vivo, 600 h
[10] = molecular target: T4, Prostaglandin G/H synthase 2 (Homo sapiens, UniProt P35354); assay: Inhibition of COX-2 (unknown origin)
T4 sequence (P35354 whole entry): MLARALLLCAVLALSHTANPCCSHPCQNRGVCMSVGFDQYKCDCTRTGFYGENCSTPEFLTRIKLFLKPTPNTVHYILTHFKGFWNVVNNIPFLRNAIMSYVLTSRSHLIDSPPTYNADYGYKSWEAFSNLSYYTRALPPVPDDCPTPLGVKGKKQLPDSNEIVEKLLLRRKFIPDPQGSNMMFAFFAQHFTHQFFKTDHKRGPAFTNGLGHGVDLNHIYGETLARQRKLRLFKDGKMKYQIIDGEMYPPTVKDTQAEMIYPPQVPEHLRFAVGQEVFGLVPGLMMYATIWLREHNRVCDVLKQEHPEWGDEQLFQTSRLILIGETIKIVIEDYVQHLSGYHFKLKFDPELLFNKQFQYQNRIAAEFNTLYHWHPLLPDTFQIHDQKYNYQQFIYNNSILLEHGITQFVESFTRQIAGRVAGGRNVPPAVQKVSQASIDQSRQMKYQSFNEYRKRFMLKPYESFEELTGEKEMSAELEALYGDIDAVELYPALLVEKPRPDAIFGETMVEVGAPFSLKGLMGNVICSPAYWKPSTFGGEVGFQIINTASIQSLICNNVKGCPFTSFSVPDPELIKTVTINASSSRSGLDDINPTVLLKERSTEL

[11] = Antitumor activity against mouse B16F10 cells xenografted in mouse assessed as inhibition of tumor growth at 40 mg/kg, iv after 25 days; assay type: functional; details: B16-F10, iv, 600 h
In short: (§2)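 B16-F10 cells implanted subcutaneously in the right oxter of ICR mice weighing 18-22 g. After 7 days, animals weighed and randomized into groups of 10. Dosed intravenously with vehicle (saline with 1% DMSO/2% poloxamer, 0.4 ml/mouse), 40 mg/kg test agent, or 5-FU 20 mg/kg. Killed on day 25 after implantation. Tumors excised and weighed; inhibition = (1 − treated/vehicle mean tumor weight)×100; body weights recorded at start and end.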

Mus musculus [12] = assay: Toxicity in mouse xenografted with B16F10 cells assessed as body weight at 40 mg/kg, iv measured after 25 days (reference value: 28.1 +/- 1.7 g); assay type: organism-based, B16-F10; details: in vivo, 600 h; in short: as §2

SMILES | IC50 [1] | IC50 [2] | IC50 (A549) | IC50 [3] | Ratio IC50 [4] | IC50 [5] | IC50 [6] | IC50 [7] | inhibition in vivo at 20 mg/kg [8] | Activity (Mus musculus [9]) | IC50 [10] | inhibition in vivo at 40 mg/kg [11] | Activity (Mus musculus [12])
CS(=O)(=O)c1ccc(-c2nc(SCCCNC(=O)/C=C/c3ccc(O)c(O)c3)nn2-c2ccc(F)cc2)cc1 | 18.7 µM | 0.12 µM | 22.1 µM | 23.1 µM | 0.009 | 20.9 µM | 13.2 µM | 0.71 µM | – | – | – | – | –
O=c1[nH]cc(F)c(=O)[nH]1 [FLUOROURACIL] | – | – | – | – | – | – | – | – | 68.2% | 26 g | – | – | –
CSc1nc(-c2ccc(S(N)(=O)=O)cc2)n(-c2ccc(Cl)cc2)n1 | 32.3 µM | – | 29.5 µM | 37.5 µM | – | 41.2 µM | – | – | – | – | 0.37 µM | – | –
CS(=O)(=O)c1ccc(-c2nc(SCCCOC(=O)/C=C/c3ccccc3)nn2-c2ccc(Br)cc2)cc1 | 19.4 µM | 0.42 µM | 22.3 µM | 21.9 µM | 0.009 | 24.6 µM | 45.7 µM | 1.3 µM | – | – | – | – | –
COc1cc(/C=C/C(=O)OCCSc2nc(-c3ccc(S(C)(=O)=O)cc3)n(-c3ccc(C(F)(F)F)cc3)n2)ccc1O | 8.65 µM | 0.21 µM | 6.78 µM | 7.46 µM | 0.01 | 9.05 µM | 20.5 µM | 0.81 µM | – | – | – | 58.9% | 26.3 g
